L major viab: Leishmania major promastigote growth inhibition, primary screen; 200,000 tested, 9% active; inhibition, % at 10 µM; AID 1063, 2008; Leishmania major promastigotes, resazurin fluorescence viability;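 further: promastigotes grown with compound for 44 hours at 28 °C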
PfGluPho inh: PfG6PD enzyme inhibitors, primary screen, biochemical, fluorescence intensity, uHTS; PfGluPho enzyme, NADPH resazurin-diaphorase fluorescence; inhibition, % at 20 µM; 350,000 tested, 0.78% active;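 active means inhibition reaching at least a set limit at 20 µM in the primary screen, cut at about 59% in these data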
Diaph act CS: compounds boosting diaphorase resazurin reduction – biochemical, uHTS, resorufin fluorescence, counter-screen for diaphorase-coupled primary assays, primary screen | 190,000 tested, 0.005% active | activation factor at 20 µM | Diaphorase/resazurin coupled assay, 16 min; stronger effect = higher value; 1 = vehicle wells, 0 = NADH-free wells;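 active means diaphorase activity raised at least twofold by the compound at 20 µM; inactive means activation factor below 2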
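Material: bacterial diaphorase enzyme (C. kluyveri); amount: enzyme 0.07 U/mL final; reagent: NADH substrate 0.114 mM plus resazurin dye 0.1 mM, final; doses: single compound dose of 20 µM, 1% DMSO final; timing: 16 min enzyme reaction, ambient temperature; measured by: fluorescence of resorufin, 544 nm excitation, 590 nm emission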
Diaphorase inh: diaphorase inhibitors and chemical oxidizers, primary screen, counter-screen for diaphorase-coupled primary assays, biochemical, uHTS, resorufin fluorescence. diaphorase resazurin-to-resorufin fluorescence, NADH, 16 min; bacterial (C. kluyveri) enzyme, not human. inhibition, % at 20 µM. AID 1217, 2008. 190,000 tested, 0.69% active;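 active means primary screen inhibition at 20 µM above a set limit, cut at about 50% in these data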
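Assay system – diaphorase enzyme from Clostridium kluyveri · Amount – diaphorase 0.14 U/mL (working solution) · Times – reaction incubation of 16 min at room temperature · Controls – No-NADH positive control and DMSO neutral control · Signal – resorufin fluorescence 544/590 nm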
DTT redox prof: compounds producing H2O2 with reducing agent – biochemical, NIH compound library profiling, artefact control for MLSCN library redox annotation, primary screen | DTT-dependent redox cycling H2O2, phenol red/HRP absorbance; 100% = 100 µM peroxide control, 0% = buffer | activation, % at 10 µM | 200,000 tested, 0.03% active;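 active means activation of at least 50% relative to the plate's high and low controls in the primary single-dose screen; inactive means activation below 50%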;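 further: compound incubated with DTT at 0.8 mM final as the reducing agent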
G6PDH counter: L. mesenteroides G6PDH inhibitors, counter-screen for G6PDH-coupled screening assays, biochemical, Leuconostoc mesenteroides enzyme. 200,000 tested, 0.12% active. Purified L. mesenteroides G6PDH, diaphorase/resazurin coupled fluorescence, 45 min. inhibition, % at 5 µM. AID 1020, 2008. glucose-6-phosphate dehydrogenase [Leuconostoc mesenteroides]
A number is an active result; - = inactive; . = no result shown. Only a selection was taken, and hits are over-represented in it overall. Unless noted, no stated cut-off is given here; in the data, active means inhibition above about 50%; inactive means the rest.

SMILES	L major viab	PfGluPho inh	Diaph act CS	Diaphorase inh	DTT redox prof	G6PDH counter
c1ccc2c(c1)OCC(CNCC1COc3ccccc3O1)O2 (stereo not drawn)	.	-	.	.	.	.
CCc1ccc(-c2cc(C(=O)NN3CCOCC3)c3ccccc3n2)cc1	-	-	-	-	-	-
COc1ccc(CNC(=S)N/N=C/c2ccncc2)cc1	54	-	-	-	-	-
CCC1(C)Cc2c(sc3nc(NC)n(C)c(=O)c23)CO1 (stereo not drawn)	-	-	-	-	-	-
CCOc1cc(/C=N/O)ccc1OCc1ccc([N+](=O)[O-])cc1	58	-	-	-	-	-
Cc1ccc(-c2cc(C(F)F)n3ncc(C(=O)NN4CCCCC4)c3n2)cc1	-	-	-	-	-	-
CCOC(=O)c1c(NC(=O)Cn2cnc([N+](=O)[O-])n2)sc2c1CCC(C)C2 (stereo not drawn)	98	-	-	-	-	-
COc1cc(OC)cc(C(=O)Nc2cccc(N3CCCC3)c2)c1	71.9	-	-	-	-	-
Brc1ccc(OCc2ccccc2)c(CNCc2ccncc2)c1	94	-	-	-	-	-
Cc1c(Cc2ccccc2)c(=O)oc2c(O)c(O)ccc12	-	-	-	73	-	-
O=C([C@@H]1Cc2ccccc2CN1)N1CCN(Cc2ccccc2)CC1	.	-	.	.	.	.
COc1ccc(-c2cc(=O)oc3c(C)c(O)ccc23)cc1	.	-	.	.	.	.
O=C(NCc1ccccc1)C1=C[C@@H](c2ccc(Br)cc2)C[C@@H](OCc2ccc(CO)cc2)O1	55	-	-	-	-	-
CCNS(=O)(=O)c1ccc(Br)c(C(=O)OC(C)C(=O)NCC2CCCCC2)c1 (stereo not drawn)	.	-	.	.	.	.
O=C(Cn1cccc1C(=O)c1ccccc1)NCc1ccc2c(c1)OCO2	-	-	-	-	-	-
COc1ccccc1N(C)S(=O)(=O)c1ccc(C(=O)OCC(=O)N2CCCCCC2)cc1	100	-	-	-	-	-
Cc1cc(=O)oc2c(O)c(O)ccc12	.	-	.	.	.	.
COc1ccc(-c2ncc(CN3CCC(CO)(Cc4cccc(OC)c4)CC3)cn2)cc1	-	-	-	-	-	-
O=C(Oc1ccccc1)c1cccc2cccnc12	94	-	-	-	-	-
Cc1cccc2[nH]c3c(N4CCN(C(=O)c5ccco5)CC4)ncnc3c12	82	-	-	-	-	-
O=C(CCNc1ccc(Cc2ccncc2)cc1)c1ccc([N+](=O)[O-])cc1	101	-	-	-	-	-
COc1ccc(OC)c(S(=O)(=O)N2CCC(C(=O)Nc3cccc(C)c3)CC2)c1	100	-	-	-	-	-
COc1ccc(C)cc1-n1nnnc1SCc1nc2ccccc2s1	83	-	-	-	-	-
S=c1[nH]ncn1/N=C/c1cccc(Oc2ccccc2)c1	-	-	-	85.0	-	-
COc1cc(S(=O)(=O)NCCCN2CCOCC2)ccc1Cl	92.9	-	-	-	-	-
SMILES	L major viab	PfGluPho inh	Diaph act CS	Diaphorase inh	DTT redox prof	G6PDH counter
Cc1ccccc1-n1c([C@@H]2C[C@H]2c2ccccc2)n[nH]c1=S	.	-	.	.	.	.
COC(=O)c1cccc(OCC(O)Cn2ccnc2)c1 (stereo not drawn)	-	-	-	-	-	-
COc1ccccc1N1CCN(Cc2ccc(O)c3ncccc23)CC1	101	-	-	57	-	-
Cc1c(/C=N/NC(=O)c2ccc(O)cc2)c2ccccn2c1C(=O)c1ccc(F)cc1	92	-	-	-	-	-
CC(CNC(=O)c1ccccc1Cl)c1ccccc1 (stereo not drawn)	.	-	.	.	.	.
CCN(CC)S(=O)(=O)c1cc(C(=O)OCC(=O)NC2CCCc3ccccc32)ccc1C (stereo not drawn)	51.5	-	-	-	-	-
CCN1CCN(C(=S)c2ccc(-c3ccccc3)cc2)CC1	80.0	-	-	-	-	-
C/C(Cn1cnc([N+](=O)[O-])n1)=N\NC(=O)c1ccc(Br)cc1	-	-	-	-	-	-
COc1ccccc1N(C(=O)c1ccncc1)c1nc(-c2ccc([N+](=O)[O-])cc2)cs1	99	-	-	-	-	-
O=C1CSC(c2cn(-c3ccccc3)nc2-c2cc3ccccc3o2)N1Cc1ccccc1 (stereo not drawn)	79	-	-	-	-	-
CCOC(=O)C1(CCOc2ccccc2)CCN(CC2CC2)CC1	.	-	.	.	.	.
O=C(CSc1nnnn1C1CC1)Nc1ccc(S(=O)(=O)N2CCOCC2)cc1	.	-	.	.	.	.
CCOC(=O)C1=C(CSc2nc3ccccc3s2)NC(=O)NC1c1ccc(OC)cc1 (stereo not drawn)	62	-	-	-	-	-
O=[N+]([O-])c1cccc(-c2c[n+]3c(n2-c2ccccc2)SCC3)c1	-	-	-	-	-	-
COC1(NS(=O)(=O)c2ccc(Br)cc2)C(C)=CC(=O)C=C1C	-	-	-	52	-	-
COC(=O)c1sc(NC(=O)c2cccc([N+](=O)[O-])c2)c(C(N)=O)c1C	-	-	-	-	-	-
CCN(CC)CC(=O)Nc1ccc(-c2nc3cc(NC(=O)CN(CC)CC)ccc3o2)cc1	86.0	-	-	-	-	-
OCCCNCc1ccc(-c2ccccc2)cc1	92	-	-	-	-	-
CN(CC(O)COc1ccc(S(=O)(=O)N2CCOCC2)cc1)C1CCCCC1 (stereo not drawn)	96.6	-	-	-	-	-
Cc1nc2ccccc2nc1OCC(=O)Nc1ccccc1	-	-	-	-	-	-
Nc1cc(=O)[nH]c(SCC(=O)Nc2ccccc2Sc2ccccc2)n1	-	-	-	-	-	-
OCc1nc2ccccc2n1Cc1ccc(Cl)cc1	.	-	.	.	.	.
COc1cccc(-c2cc3nc4c(c(NCC(C)(C)CN(C)C)n3n2)CCCC4)c1	77.2	-	.	.	-	-
CCOCCCN(Cc1ccco1)C(=O)c1cc2c(=O)[nH]c3ccc(C)cc3c2s1	73	-	-	-	-	-
Cn1c(SCC(=O)Nc2cc(=O)n(C)c(=O)n2C)nnc1-c1cccs1	.	.	-	-	.	-
SMILES	L major viab	PfGluPho inh	Diaph act CS	Diaphorase inh	DTT redox prof	G6PDH counter
O=C(COC(=O)c1ccccc1OCC(=O)Nc1ccc(Br)cc1)Nc1ccccc1	65	-	-	-	.	-
COc1ccccc1C(=O)NCC(=O)NCCC(c1ccccc1)c1ccccc1	.	-	.	.	.	.
Cc1ccc(Nc2nnc(SC(C)C(=O)NCC3CCCO3)s2)cc1 (stereo not drawn)	.	-	.	.	.	.
Cc1ccc(S(=O)(=O)c2cn(Cc3ccc(F)cc3)c3cc4c(cc3c2=O)OCO4)cc1	-	-	-	-	-	-
O=c1c2ccccc2nnn1CSc1nnc(-c2cccc(S(=O)(=O)N3CCCCC3)c2)o1	71	-	-	-	-	-
COc1ccc(-c2cc(C(=O)N3CCCCCC3)c3cc(C)ccc3n2)cc1	.	-	.	.	.	.
O=C1C(O)CCN1Cc1ccccc1 (stereo not drawn)	.	-	.	.	.	.

Screens (PubChem BioAssay)
